Screens: PubChem, several laboratories
SR-BI DiI-HDL act: activators of SR-BI mediated DiI-HDL uptake, primary screen, ldlA[mSR-BI] CHO cells, DiI fluorescence; 3 h; 100 = double the neutral-control signal; activation, % at 12.5 µM; 0.096% of 320,000 active; AID 504775, 2011;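 active means mean replicate activation of at least 60% and every replicate at or above 60%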;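 further: 0% = median plate neutral-control signal and 100% = twice that signal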
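Assay system: LDL receptor-deficient CHO ldlA cells overexpressing murine SR-BI / Medium: BSA-supplemented, HEPES-buffered Ham's F12, pH 7.4 / Probe or stimulus: DiI-labelled HDL at 10 µg/mL final / Timing: compound with DiI-HDL co-incubation, 3 h at 37 °C / Technique: bottom-read cell fluorescence after medium removal, ex 550/em 595 nm / Measure: HDL uptake via cellular fluorescence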
CaV13 FRET inh: Disruptors of the CACNA1D IQ motif to Ca2+-dependent inactivation inhibitor domain association, primary screening, Förster resonance energy transfer in intact living …; inhibition, % at 12.3 µM; AID 743397; 0.098% of 340,000 active; HEK cells, CFP/YFP FRET ICDI-IQ, plate reader, 10 min; percent FRET-ratio fall versus neutral wells;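 active means mean replicate inhibition of at least 30% and at least 1% of replicates passing that level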;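 further: 0% = median of the neutral control wells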
SR-BI DiI inh: inhibitors of SR-BI mediated HDL lipid uptake, primary screen, ldlA[mSR-BI] cells, fluorescence, single point; 0.96% of 320,000 active; AID 488896, 2010; ldlA[mSR-BI] CHO cells, DiI-HDL uptake fluorescence, 3 h; inhibition, % at 12.5 µM;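 active means mean replicate inhibition of at least 70% and a set share of replicates each scoring 70 or more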;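 further: 0% = median of neutral control wells and 100% = median of positive control wells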
Target sequence (Q61009 whole entry, looked up): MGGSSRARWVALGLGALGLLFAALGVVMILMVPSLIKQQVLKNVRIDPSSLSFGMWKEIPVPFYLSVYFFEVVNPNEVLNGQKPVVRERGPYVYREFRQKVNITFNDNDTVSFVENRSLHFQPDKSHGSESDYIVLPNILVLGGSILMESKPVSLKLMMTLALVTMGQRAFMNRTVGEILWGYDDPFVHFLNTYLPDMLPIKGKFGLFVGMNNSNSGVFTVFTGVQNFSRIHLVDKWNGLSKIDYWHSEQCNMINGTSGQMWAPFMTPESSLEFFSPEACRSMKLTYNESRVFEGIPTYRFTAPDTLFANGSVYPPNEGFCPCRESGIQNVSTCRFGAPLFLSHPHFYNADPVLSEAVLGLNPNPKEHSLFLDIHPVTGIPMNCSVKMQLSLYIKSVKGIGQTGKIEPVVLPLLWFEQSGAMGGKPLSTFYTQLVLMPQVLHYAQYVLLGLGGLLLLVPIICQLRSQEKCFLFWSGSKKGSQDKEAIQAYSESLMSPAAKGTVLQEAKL
FN deposit inh: inhibitors of fibronectin matrix deposition, primary screen, AH1F cells, Alexa488-fibronectin fluorescence, plate reader | AH1F fibroblasts, overnight | inhibition, % at 12.6 µM | 0.086% of 350,000 active;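 active means mean inhibition across replicates of 30% or more, regardless of how many single replicates reach that level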;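 further: positive control wells lacked labelled fibronectin entirely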
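Material – AH1F fibroblast monolayer, labelled fibronectin deposition · Reagent – labelled fibronectin 24 nM · Timing – 1 h adhesion, overnight exposure · Measured by – fluorescence at 485 nm excitation, 525 nm emission · Read-out – inhibition of fibronectin deposition signal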
Efflux pump mplx: inhibitors of Candida efflux pumps in yeast, primary screen, S. cerevisiae, Nile Red, multiplex | S. cerevisiae Candida pump triplex | inhibition, % at 10 µM | 0.44% of 330,000 active | AID 485275, 2010;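 active means plate passing quality check with inhibition over a set limit, or well fluorescence over plate mean plus 4 SD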;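 further: Nile Red retained in pooled yeast measured as flow cytometry median fluorescence; 0% = buffer negative control and 100% = Enniatin B positive control; higher means more Nile Red kept so more efflux inhibition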
Starred values were filed as active, the others as inactive; · = not tested or not shown; + = active, no number. In the library only some 1.2% were active in any assay of this set; here they are far more common.

SMILES	SR-BI DiI-HDL act	CaV13 FRET inh	SR-BI DiI inh	FN deposit inh	Efflux pump mplx
c1ccc(Nc2nc(-c3cccs3)cs2)nc1	8	·	-8	·	0
Cc1c(Cl)c(=O)n2c(=O)c(Cl)c(C)n12	10	+	-10	11	-1
COc1cc2sc3cc(NCc4ccc5c(c4)OCO5)ccc3c(=O)c2cc1OC	-73	-4	73*	-7	0
Oc1ccc(C[C@H]2CN([C@@H](Cc3ccccc3)CN3CCC[C@@H]3CN3C(=S)NC[C@@H]3Cc3ccccc3)C(=S)N2CC2CCCCC2)cc1	·	-5	·	·	·
C[C@@H]1CCCCO[C@@H](CN(C)Cc2ccc(C(F)(F)F)cc2)[C@@H](C)CN([C@@H](C)CO)C(=O)c2cc(NC(=O)Nc3cccc4ccccc34)ccc2O1	·	·	·	-5	·
COc1ccc(C2=CSC(/N=C/c3ccc(F)cc3)=NN2)cc1	-75	-7	75*	·	0
O=C(N/N=C/c1ccc(N2CCCC2)c([N+](=O)[O-])c1)c1cccnc1	12	-1	-12	31*	0
CCCNc1nc(N)nc(-c2cc(Cl)ccc2OC)n1	5	0	-5	·	0
CCNC(=O)c1cccc(NC(=O)c2cc(C3CC3)nc3c2cnn3C(C)C)c1	-75	-7	75*	-3	·
O=[N+]([O-])c1ccc(-c2nc(Nc3cccc(O)c3)c3ccccc3n2)cc1	-72	-4	72*	0	0
CCOC(=O)C1=C(O)/C(=C/c2cn(CC(=O)N3CCCC3)c3ccccc23)SC1=Nc1ccccc1	-70	·	70*	·	·
O=C(Cc1ccc(F)cc1)OCN1C(=O)c2ccccc2C1=O	4	-1	-4	-2	0
O=c1c(N=Nc2ccc(O)cc2)c(-c2ccccc2)[nH]n1-c1ccc([N+](=O)[O-])cc1	-107	-7	107*	·	0
Cc1ccc(C)c(CN2C(=O)C(C)Oc3ccc(C)cc32)c1 (configuration not stated)	-77	-8	77*	·	0
Cc1cc2cc(CNC(=O)c3cc4ccccc4o3)ccc2n1C	·	·	·	·	1
Cc1noc(C)c1S(=O)(=O)Nc1ccc2c(c1)C(=O)N([C@@H](C)CO)C[C@H](C)[C@H](CN(C)S(=O)(=O)c1cccs1)OCCCC[C@@H](C)O2	·	·	·	-13	·
CC(=O)N(C)C[C@@H]1Oc2ncc(-c3cccnc3)cc2C(=O)N([C@@H](C)CO)C[C@H]1C	·	·	·	6	·
O=C(CCn1c(=O)c2sccc2n(Cc2cc(=O)n3ccccc3n2)c1=O)NCc1ccco1	5	-8	-5	·	0
O=C(C[C@H]1C[C@@H]2c3cc(NC(=O)NC4CCCCC4)ccc3O[C@@H]2[C@@H](CO)O1)NC1CCCC1	·	·	·	-9	·
O=C(COC(=O)c1ccc(S(=O)(=O)Nc2ccccc2)cc1)NC1CCCC1	0	-5	0	-8	0
NS(=O)(=O)c1ccc(N/N=C/c2cn(-c3ccccc3)nc2-c2cccs2)c([N+](=O)[O-])c1	-104	-7	104*	·	0
NC(=S)c1cc2ccc(O)cc2oc1=O	11	13	-11	·	·
O=C(CCCn1c(=O)c2sccc2n(Cc2cc(=O)n3ccccc3n2)c1=O)NCc1ccco1	15	+	-15	-1	0
CC1(C)OC(=O)C(=NNc2ccc(O)cc2)C(=O)O1	4	-6	-4	·	0
COc1ccc(/C=C/C(=O)NCC(=O)N/N=C/c2cc(Br)ccc2OCc2ccccc2)cc1	-79	-1	79*	·	0
SMILES	SR-BI DiI-HDL act	CaV13 FRET inh	SR-BI DiI inh	FN deposit inh	Efflux pump mplx
C[C@@H]1CN([C@@H](C)CO)C(=O)Cc2cc(N(C)C)ccc2O[C@H]1CN(C)C(=O)Nc1ccc2c(c1)OCO2	·	·	·	-7	·
COc1ccccc1OCc1ccc(C(=O)N(C)c2ccccc2)o1	-14	39*	14	-1	0
Cc1ccc(Cn2c(=N)c(C#N)cc3c(=O)n4cccc(C)c4nc32)cc1	·	·	·	·	0
O=C1[C@H](Cc2ccc(F)cc2)CCn2cc(nn2)COC[C@H]2CCCN12	·	·	·	-6	·
CO[C@H]1CC[C@H]2CCN(C)C(=O)[C@H](C)[C@H](OC)CN(C)C(=O)c3cccc(C#N)c3OC[C@@H]1O2	·	·	·	-13	·
Nc1ccn(CC(=O)NCc2ccccn2)c(=O)n1	11	5	-11	5	0
CCn1c(Oc2ccc(F)cc2)nc2c1c(=O)n(C)c(=O)n2C	-1	3	1	8	0
O=C(/C=C/c1ccc(OC(F)F)cc1)Nc1cccc(S(=O)(=O)N2CCOCC2)c1	-80	·	80*	·	0
Cc1cc(C)cc(-n2c(C)cc(/C=N\NC(=O)COc3cccc4cccnc34)c2C)c1	-76	-4	76*	-10	0
CCCCCc1cc(=O)oc2c(C(CCN3CCCCC3)c3cc(OC)c(OC)c(OC)c3)c(OC)cc(OC)c12 (configuration not stated)	62*	-6	-62	-6	0
CCn1cc(C(=O)OCC(=O)OC2CC(C)CCC2C(C)C)c(=O)c2ccc(C)nc21 (configuration not stated)	-81	-4	81*	5	0
COc1ccc(COc2cc(-c3cccc(OC)c3)nc3ccc(NC(=O)c4ccc(Cl)cc4)cc23)cc1	-73	-4	73*	16	0
CCn1c(O)c(/C=N/NC(=O)c2ccncc2)c(=O)n(CC)c1=S	-74	5	74*	5	·
O=C1N[C@H](Cc2ccccc2)COCc2cn(nn2)CC[C@H]1Cc1cccc(Cl)c1	·	·	·	-3	·
C[C@@H]1CCCCO[C@@H](CN(C)CC2CCCCC2)[C@H](C)CN([C@@H](C)CO)C(=O)c2cc(NC(=O)NC3CCCCC3)ccc2O1	·	·	·	6	·
Cc1cccc(C(=O)NNC(=O)c2ccc(Cl)cc2)c1O	-75	-1	75*	·	0
COc1ccc(C(=O)Nc2nc(CC(=O)NCCc3cccc(OC)c3)cs2)cc1	-73	-6	73*	0	0
COc1ccc(N2CCN(C(=O)CNC(=O)c3cn(-c4ccccc4OC)c(=O)c4ccccc34)CC2)cc1	-74	2	74*	2	0
COc1cccc(NC(=O)Nc2nnc(-c3ccccc3SCc3ccccc3)s2)c1	-47	0	47	·	0
